No end group written: not given here.
Columns and labels:
[1] = molecular target: T1, ACE (E.C. 3.4.15.1) from the lungs of rabbits (Oryctolagus cuniculus, UniProt P12822); experiment: ACE inhibitory; type: biochemical, rabbit
T1 sequence (P12822 34-1310): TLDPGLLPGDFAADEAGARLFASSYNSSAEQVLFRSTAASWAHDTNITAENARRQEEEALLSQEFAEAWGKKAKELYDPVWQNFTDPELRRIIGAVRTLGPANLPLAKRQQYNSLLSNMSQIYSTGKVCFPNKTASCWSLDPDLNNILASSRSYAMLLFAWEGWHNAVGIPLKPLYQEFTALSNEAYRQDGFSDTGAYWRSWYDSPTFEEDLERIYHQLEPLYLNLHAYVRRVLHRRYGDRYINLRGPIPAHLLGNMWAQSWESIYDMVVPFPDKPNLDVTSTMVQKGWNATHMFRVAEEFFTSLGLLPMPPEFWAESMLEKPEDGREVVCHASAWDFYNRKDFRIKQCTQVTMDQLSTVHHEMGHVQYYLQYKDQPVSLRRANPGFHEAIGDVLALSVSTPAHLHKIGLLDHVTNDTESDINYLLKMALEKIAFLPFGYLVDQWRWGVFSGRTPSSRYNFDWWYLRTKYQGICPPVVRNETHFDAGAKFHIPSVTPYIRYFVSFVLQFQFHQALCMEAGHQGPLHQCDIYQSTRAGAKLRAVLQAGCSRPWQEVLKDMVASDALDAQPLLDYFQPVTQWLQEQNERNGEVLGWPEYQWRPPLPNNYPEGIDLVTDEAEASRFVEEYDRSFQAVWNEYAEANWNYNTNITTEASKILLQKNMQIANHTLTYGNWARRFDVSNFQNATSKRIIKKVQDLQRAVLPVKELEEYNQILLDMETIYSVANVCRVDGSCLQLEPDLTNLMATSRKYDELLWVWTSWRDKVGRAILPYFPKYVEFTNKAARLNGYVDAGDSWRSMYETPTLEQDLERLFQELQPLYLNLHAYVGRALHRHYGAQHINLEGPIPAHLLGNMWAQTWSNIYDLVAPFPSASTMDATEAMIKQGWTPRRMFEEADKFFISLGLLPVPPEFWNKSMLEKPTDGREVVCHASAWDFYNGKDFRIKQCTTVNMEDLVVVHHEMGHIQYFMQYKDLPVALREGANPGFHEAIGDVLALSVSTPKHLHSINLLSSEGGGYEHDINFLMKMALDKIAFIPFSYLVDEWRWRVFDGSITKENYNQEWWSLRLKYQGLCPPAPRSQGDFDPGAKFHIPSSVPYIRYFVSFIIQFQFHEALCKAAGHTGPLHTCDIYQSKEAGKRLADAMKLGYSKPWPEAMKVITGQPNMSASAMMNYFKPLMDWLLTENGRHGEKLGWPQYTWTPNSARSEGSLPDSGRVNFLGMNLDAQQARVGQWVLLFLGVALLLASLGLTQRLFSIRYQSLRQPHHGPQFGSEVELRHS
In short: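 Rabbit-lung ACE (solution at 25 mU mL−1) pre-incubated with sample for 10 min at 37 °C, then 30 min at 37 °C with HHL (10 mM solution in PBS). Stopped with 1 M HCl. Hippuric acid extracted into ethyl acetate, dried under vacuum, redissolved in water and read at A250 against a hippuric acid standard curve. Captopril positive control. % inhibition corrected for blanks; IC50 by non-linear regression; triplicate.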

[2] = Observed solubility of the peptide in water; type: physicochemical

ETSGMKPTEL [ETSGMKPTEL, Glu–Thr–Ser–Gly–Met–Lys–Pro–Thr–Glu–Leu]
IC50 [1]: 2.15 ± 0.016 µM

ISSMGILVCL [ISSMGILVCL, Ile–Ser–Ser–Met–Gly–Ile–Leu–Val–Cys–Leu]
IC50 [1]: 3.88 ± 0.004 µM | solubility [2]: ≥ 5000 µg/mL
